Experimental data reported in ChEMBL document CHEMBL4715745, “Synthesis and biological evaluation of novel FK228 analogues as potential isoform selective HDAC inhibitors” (Eur J Med Chem, 2016).

System: DMS-273
Experiment: Growth inhibition of human DMS-273 cells measured after 48 hrs by sulforhodamine B assay
Type: functional
Conditions: not given
Procedure, shortened: (§1)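 Panel of 39 human cancer cell lines tested at the Japanese Foundation for Cancer Research. Five concentrations per compound, spanning 10⁻¹¹–10⁻⁷ M, 10⁻¹⁰–10⁻⁶ M or 10⁻⁸–10⁻⁴ M, were used to build dose-response curves. GI₅₀ is the concentration giving 50% growth inhibition relative to control.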

Row | SMILES | GI50 [nM]
1 | CC(C)[C@H]1NC(=O)C[C@H]2/C=C/CCSSC[C@@H](NC1=O)C(=O)N[C@H](Cc1ccccc1)C(=O)NCC(=O)O2 | 20

System: DMS-114
Experiment: Growth inhibition of human DMS-114 cells measured after 48 hrs by sulforhodamine B assay
Type: functional
Conditions: not given
Procedure, shortened: as §1

Row | SMILES | GI50 [nM]
2 | CC(C)[C@H]1NC(=O)C[C@H]2/C=C/CCSSC[C@@H](NC1=O)C(=O)N[C@H](Cc1ccccc1)C(=O)NCC(=O)O2 | 4.1

System: MCF7
Experiment: Growth inhibition of human MCF7 cells measured after 48 hrs by sulforhodamine B assay
Type: functional
Conditions: not given
Procedure, shortened: as §1

Row | GI50 [nM] | SMILES
3 | 62 | CC(C)[C@H]1NC(=O)C[C@H]2/C=C/CCSSC[C@@H](NC1=O)C(=O)N[C@H](Cc1ccccc1)C(=O)NCC(=O)O2

System: U-251
Experiment: Growth inhibition of human U-251 cells measured after 48 hrs by sulforhodamine B assay
Type: functional
Conditions: not given
Procedure, shortened: as §1

Row | GI50 [nM] | SMILES
4 | 22 | CC(C)[C@H]1NC(=O)C[C@H]2/C=C/CCSSC[C@@H](NC1=O)C(=O)N[C@H](Cc1ccccc1)C(=O)NCC(=O)O2

System: MKN-7
Experiment: Growth inhibition of human MKN-7 cells measured after 48 hrs by sulforhodamine B assay
Type: functional
Conditions: not given
Procedure, shortened: as §1

Row | GI50 [nM] | SMILES
5 | 35 | CC(C)[C@H]1NC(=O)C[C@H]2/C=C/CCSSC[C@@H](NC1=O)C(=O)N[C@H](Cc1ccccc1)C(=O)NCC(=O)O2

System: SK-OV-3
Experiment: Growth inhibition of human SK-OV-3 cells measured after 48 hrs by sulforhodamine B assay
Type: functional
Conditions: not given
Procedure, shortened: as §1

Row | GI50 [nM] | SMILES
6 | 2.4 | CC(C)[C@H]1NC(=O)C[C@H]2/C=C/CCSSC[C@@H](NC1=O)C(=O)N[C@H](Cc1ccccc1)C(=O)NCC(=O)O2

System: MKN-1
Experiment: Growth inhibition of human MKN-1 cells measured after 48 hrs by sulforhodamine B assay
Type: functional
Conditions: not given
Procedure, shortened: as §1

Row | GI50 [nM] | SMILES
7 | 2.6 | CC(C)[C@H]1NC(=O)C[C@H]2/C=C/CCSSC[C@@H](NC1=O)C(=O)N[C@H](Cc1ccccc1)C(=O)NCC(=O)O2

System: NCI-H23
Experiment: Growth inhibition of human NCI-H23 cells measured after 48 hrs by sulforhodamine B assay
Type: functional
Conditions: not given
Procedure, shortened: as §1

Row | GI50 [nM] | SMILES
8 | 4.4 | CC(C)[C@H]1NC(=O)C[C@H]2/C=C/CCSSC[C@@H](NC1=O)C(=O)N[C@H](Cc1ccccc1)C(=O)NCC(=O)O2

System: SF-268
Experiment: Growth inhibition of human SF-268 cells measured after 48 hrs by sulforhodamine B assay
Type: functional
Conditions: not given
Procedure, shortened: as §1

Row | SMILES | GI50 [nM]
9 | CC(C)[C@H]1NC(=O)C[C@H]2/C=C/CCSSC[C@@H](NC1=O)C(=O)N[C@H](Cc1ccccc1)C(=O)NCC(=O)O2 | 5

Biological target: Histone deacetylase 1 (Homo sapiens, UniProt Q13547)
Sequence (Q13547 whole entry): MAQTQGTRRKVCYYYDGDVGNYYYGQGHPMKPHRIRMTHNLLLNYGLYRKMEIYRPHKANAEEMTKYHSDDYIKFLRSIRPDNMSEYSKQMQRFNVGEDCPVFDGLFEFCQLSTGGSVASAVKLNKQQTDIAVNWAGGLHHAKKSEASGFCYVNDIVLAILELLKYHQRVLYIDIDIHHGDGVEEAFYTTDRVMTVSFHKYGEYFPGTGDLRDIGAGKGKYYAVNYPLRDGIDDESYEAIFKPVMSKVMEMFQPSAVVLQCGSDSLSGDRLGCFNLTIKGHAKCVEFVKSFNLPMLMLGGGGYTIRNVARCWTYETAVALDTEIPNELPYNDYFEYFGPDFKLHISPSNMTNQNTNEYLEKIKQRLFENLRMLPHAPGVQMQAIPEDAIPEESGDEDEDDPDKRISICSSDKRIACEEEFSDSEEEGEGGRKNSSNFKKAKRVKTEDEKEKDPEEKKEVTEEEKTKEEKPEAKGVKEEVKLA
Experiment: Inhibition of human HDAC1 expressed in 293T cells using Ac-KGLGK(Ac)-MCA as substrate incubated for 30 mins in presence of 0.1 mM DTT by fluorescence plate reader assay
Set-up: species or system HEK293T
Conditions: not given

Row | IC50 [nM] | SMILES
10 | 0.54 | CC(C)[C@H]1NC(=O)C[C@H]2/C=C/CCSSC[C@@H](NC1=O)C(=O)N[C@H](Cc1ccccc1)C(=O)NCC(=O)O2

System: HCT-15
Experiment: Growth inhibition of human HCT-15 cells measured after 48 hrs by sulforhodamine B assay
Type: functional
Conditions: not given
Procedure, shortened: as §1

Row | GI50 [nM] | SMILES
11 | 100 | CC(C)[C@H]1NC(=O)C[C@H]2/C=C/CCSSC[C@@H](NC1=O)C(=O)N[C@H](Cc1ccccc1)C(=O)NCC(=O)O2

System: St-4
Experiment: Growth inhibition of human St-4 cells measured after 48 hrs by sulforhodamine B assay
Type: functional
Conditions: not given
Procedure, shortened: as §1

Row | SMILES | GI50 [nM]
12 | CC(C)[C@H]1NC(=O)C[C@H]2/C=C/CCSSC[C@@H](NC1=O)C(=O)N[C@H](Cc1ccccc1)C(=O)NCC(=O)O2 | 34

System: SNB-75
Experiment: Growth inhibition of human SNB-75 cells measured after 48 hrs by sulforhodamine B assay
Type: functional
Conditions: not given
Procedure, shortened: as §1

Row | SMILES | GI50 [nM]
13 | CC(C)[C@H]1NC(=O)C[C@H]2/C=C/CCSSC[C@@H](NC1=O)C(=O)N[C@H](Cc1ccccc1)C(=O)NCC(=O)O2 | 8.7

System: LOX IMVI
Experiment: Growth inhibition of human LOX IMVI cells measured after 48 hrs by sulforhodamine B assay
Type: functional
Conditions: not given
Procedure, shortened: as §1

Row | SMILES | GI50 [nM]
14 | CC(C)[C@H]1NC(=O)C[C@H]2/C=C/CCSSC[C@@H](NC1=O)C(=O)N[C@H](Cc1ccccc1)C(=O)NCC(=O)O2 | 2.2

Biological target: T1, Protein deacetylase HDAC6 (Mus musculus, UniProt Q9Z2V5)
T1 sequence (Q9Z2V5 whole entry): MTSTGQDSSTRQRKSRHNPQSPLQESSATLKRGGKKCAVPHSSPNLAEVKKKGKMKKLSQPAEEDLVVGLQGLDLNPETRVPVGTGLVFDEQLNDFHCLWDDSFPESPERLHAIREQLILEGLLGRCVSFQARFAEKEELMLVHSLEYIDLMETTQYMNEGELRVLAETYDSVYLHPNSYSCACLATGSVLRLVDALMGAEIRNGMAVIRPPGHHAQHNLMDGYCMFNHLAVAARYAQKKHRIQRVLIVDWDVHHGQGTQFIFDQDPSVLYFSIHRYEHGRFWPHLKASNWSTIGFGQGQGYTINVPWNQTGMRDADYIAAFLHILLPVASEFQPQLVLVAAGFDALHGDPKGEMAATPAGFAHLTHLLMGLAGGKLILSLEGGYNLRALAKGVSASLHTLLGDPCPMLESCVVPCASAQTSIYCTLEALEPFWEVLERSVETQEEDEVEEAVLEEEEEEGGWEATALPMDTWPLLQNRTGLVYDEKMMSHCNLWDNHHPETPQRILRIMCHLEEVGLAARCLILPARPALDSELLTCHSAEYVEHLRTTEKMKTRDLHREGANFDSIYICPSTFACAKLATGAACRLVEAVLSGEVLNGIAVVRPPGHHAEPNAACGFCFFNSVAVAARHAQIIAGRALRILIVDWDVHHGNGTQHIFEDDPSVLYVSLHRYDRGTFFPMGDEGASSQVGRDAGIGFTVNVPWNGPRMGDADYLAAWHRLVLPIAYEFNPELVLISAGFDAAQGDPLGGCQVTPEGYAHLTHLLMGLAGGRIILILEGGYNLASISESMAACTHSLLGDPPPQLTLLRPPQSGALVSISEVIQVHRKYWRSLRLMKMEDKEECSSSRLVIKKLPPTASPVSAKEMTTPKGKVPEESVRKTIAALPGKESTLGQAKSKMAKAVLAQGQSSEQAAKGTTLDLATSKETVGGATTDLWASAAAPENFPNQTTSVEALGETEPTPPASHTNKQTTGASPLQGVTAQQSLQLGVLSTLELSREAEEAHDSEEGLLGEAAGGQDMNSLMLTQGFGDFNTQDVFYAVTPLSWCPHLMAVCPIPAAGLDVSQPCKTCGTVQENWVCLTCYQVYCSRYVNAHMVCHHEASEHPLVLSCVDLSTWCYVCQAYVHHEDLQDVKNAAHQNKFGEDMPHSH
Experiment: Inhibition of mouse HDAC6 expressed in 293T cells using Ac-KGLGK(Ac)-MCA as substrate incubated for 30 mins in presence of 0.1 mM DTT by fluorescence plate reader assay
Set-up: species or system HEK293T
Conditions: not given
Procedure, shortened: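 HDAC enzyme assay run in the presence of 0.1 mM dithiothreitol (DTT); IC₅₀ determined.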

Row | IC50 [nM] | SMILES
15 | 54.9 | CC(C)[C@H]1NC(=O)C[C@H]2/C=C/CCSSC[C@@H](NC1=O)C(=O)N[C@H](Cc1ccccc1)C(=O)NCC(=O)O2

System: not listed separately
Experiment: Selectivity index, ratio of IC50 for mouse HDAC6 expressed in 293T cells to IC50 for human HDAC1 expressed in 293T cells using Ac-KGLGK(Ac)-MCA as substrate incubated for 30 mins in presence of 0.1 mM DTT by fluorescence plate reader assay
Conditions: 0.5 h
Procedure, shortened: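 Ratio of HDAC6 IC₅₀ to HDAC1 IC₅₀, taken as selectivity for class I HDAC1 over class II HDAC6. Both enzyme assays were run in the presence of 0.1 mM DTT.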

Row | SMILES | Ratio IC50
16 | CC(C)[C@H]1NC(=O)C[C@H]2/C=C/CCSSC[C@@H](NC1=O)C(=O)N[C@H](Cc1ccccc1)C(=O)NCC(=O)O2 | 102

System: NCI-H460
Experiment: Growth inhibition of human NCI-H460 cells measured after 48 hrs by sulforhodamine B assay
Type: functional
Conditions: not given
Procedure, shortened: as §1

Row | GI50 [nM] | SMILES
17 | 6.2 | CC(C)[C@H]1NC(=O)C[C@H]2/C=C/CCSSC[C@@H](NC1=O)C(=O)N[C@H](Cc1ccccc1)C(=O)NCC(=O)O2

System: DU-145
Experiment: Growth inhibition of human DU-145 cells measured after 48 hrs by sulforhodamine B assay
Type: functional
Conditions: not given
Procedure, shortened: as §1

Row | GI50 [nM] | SMILES
18 | 3.6 | CC(C)[C@H]1NC(=O)C[C@H]2/C=C/CCSSC[C@@H](NC1=O)C(=O)N[C@H](Cc1ccccc1)C(=O)NCC(=O)O2

System: OVCAR-8
Experiment: Growth inhibition of human OVCAR-8 cells measured after 48 hrs by sulforhodamine B assay
Type: functional
Conditions: not given
Procedure, shortened: as §1

Row | GI50 [nM] | SMILES
19 | 4.6 | CC(C)[C@H]1NC(=O)C[C@H]2/C=C/CCSSC[C@@H](NC1=O)C(=O)N[C@H](Cc1ccccc1)C(=O)NCC(=O)O2

System: NCI-H522
Experiment: Growth inhibition of human NCI-H522 cells measured after 48 hrs by sulforhodamine B assay
Type: functional
Conditions: not given
Procedure, shortened: as §1

Row | GI50 [nM] | SMILES
20 | 0.72 | CC(C)[C@H]1NC(=O)C[C@H]2/C=C/CCSSC[C@@H](NC1=O)C(=O)N[C@H](Cc1ccccc1)C(=O)NCC(=O)O2

System: KM12
Experiment: Growth inhibition of human KM12 cells measured after 48 hrs by sulforhodamine B assay
Type: functional
Conditions: not given
Procedure, shortened: as §1

Row | SMILES | GI50 [nM]
21 | CC(C)[C@H]1NC(=O)C[C@H]2/C=C/CCSSC[C@@H](NC1=O)C(=O)N[C@H](Cc1ccccc1)C(=O)NCC(=O)O2 | 2.8
